Assay outcomes (PubChem)
The list is not random: actives were taken first. Their share in the collection is about 1.4%.
MOR-DOR ag-1 – agonists of human mu-delta opioid receptor heterodimerization | P35372+P41143 | cells, OPRM1-OPRD1 heterodimerization, luminescence | activation, % at 9.3 µM | 340,000 compounds, 0.3% hits | AID 504326;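 also: 0% = vehicle-treated cells and 100% = reference agonist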
HTR5A ag ctr – HTR5A agonism, opioid heterodimer counter-screen; 340,000 compounds, 0.61% hits; AID 504692; activation, % at 9.3 µM; P47898; HTR5A agonist assay, luminescence, cell-based; in the data active = activation mostly above about 9.5%, no sharp cut-off; inactive = mostly below about 7.6%;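 also: 0% = cells with vehicle only and 100% = reference agonist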
Target sequence (P47898 whole entry, looked up): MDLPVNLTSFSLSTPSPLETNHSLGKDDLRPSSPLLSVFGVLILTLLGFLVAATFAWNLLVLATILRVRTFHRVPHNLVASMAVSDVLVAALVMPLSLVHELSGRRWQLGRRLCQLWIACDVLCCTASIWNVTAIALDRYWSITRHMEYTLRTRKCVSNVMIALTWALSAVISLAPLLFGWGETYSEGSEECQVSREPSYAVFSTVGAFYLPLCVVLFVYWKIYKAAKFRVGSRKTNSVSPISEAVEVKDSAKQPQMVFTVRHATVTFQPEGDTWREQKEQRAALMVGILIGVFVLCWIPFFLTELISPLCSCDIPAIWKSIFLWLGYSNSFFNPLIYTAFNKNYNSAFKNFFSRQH
HTR5A inv ag – counter-screen for OPRM1-OPRD1 inverse agonists: human HTR5A inverse agonism | P47898 | 340,000 compounds, 0.083% hits | HTR5A cell line, luminescence | inhibition, % at 9.3 µM; in the data active = inhibition mostly above about 23%, no sharp cut-off; inactive = mostly below about 18%;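 also: 0% = cells with DMSO and 100% = no-cell wells with DMSO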
DAGLB inh – blocks human DAGLB lipase activity. Q8NCG7. HEK293T DAGLB membrane lysate, EnzChek fluorogenic substrate. inhibition, % at 5.17 µM. 340,000 compounds, 0.059% hits; in the data active = inhibition above about 34%;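 also: 0% = enzyme with vehicle and 100% = wells lacking enzyme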
MOR-DOR inv ag – mu-delta opioid heterodimer inverse agonism; P35372+P41143; cell-based MOR-DOR heterodimer luminescence; AID 504357; 340,000 compounds, 0.21% hits; inhibition, % at 9.3 µM; in the data active = inhibition above about 22%, passing the limit was not always enough;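 also: 0% = cells with DMSO and 100% = wells without cells with DMSO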
Arrestin-AP2 inh – inhibitors of human beta-arrestin and AP2 interaction. FITC-arrestin peptide / GST-AP2 beads, flow cytometry; AP2 beta2 appendage carries R879A mutation. inhibition, % at 10 µM. 340,000 compounds, 0.31% hits. AID 504490;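 active = inhibition above a set limit, near 3 SD of compounds lacking own fluorescence, cut at about 54% in these data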;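 also: plate controls were DMSO wells for no effect and 5 µM unlabelled arrestin peptide for full effect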
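System: GST-AP2 R879A glutathione beads. Medium: PBS with 0.05% Tween 20 and 0.1% BSA. Also added: FITC-arrestin peptide, 50 nM. Incubation: 12 min plus 1 h, RT. Measured by: high-throughput flow cytometry of beads, ex 488, em 535 nm. Evaluation: percent drop in bead-associated FITC signal.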
MOR-DOR ag-2 – counter-screen for HTR5A agonists: OPRM1-OPRD1 heterodimerization agonism. shares compounds with HTR5A ag ctr. U2OS counter-screen cells, complementation luminescence, 3 h. activation, % at 9.3 µM. 800 compounds, 13% hits
HTR5A ag conf – confirmation of human HTR5A agonists; shares compounds with HTR5A ag ctr; HTR5A agonist cell assay, luminescence; activation, % at 9.3 µM; 800 compounds, 17% hits; AID 504915; in the data active = activation above about 17%;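 also: 0% = cells with vehicle only and 100% = full reference agonist response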
Starred values were filed as active, the others as inactive; . = no result given; ! = not confirmed by another sample. Rule as the data show it, unless noted: active = activation above about 18%; inactive = the rest.

SMILES	MOR-DOR ag-1	HTR5A ag ctr	HTR5A inv ag	DAGLB inh	MOR-DOR inv ag	Arrestin-AP2 inh	MOR-DOR ag-2	HTR5A ag conf
COc1ccccc1N1CCN(C(=O)CN(C)S(=O)(=O)c2ccc(C)cc2)CC1	.	.	.	-2	.	.	.	.
Cn1cccc1C(=O)NC(=O)COC(=O)CNS(=O)(=O)c1ccc(Br)cc1	-2	17*	-49	-8	8	25	17	13
O=C(COC(=O)c1ccccc1[N+](=O)[O-])NNC(=O)c1cccs1	-1	16*	-3	0	7	2	0	0
C[C@H](CO)N1C[C@H](C)[C@H](CN(C)C(=O)OCc2ccccc2)OCc2cnnn2CCCC1=O	.	.	.	3	.	.	.	.
Cc1ccc2ccccc2c1CSc1nc(N)nc2c1ncn2CC(C)C	-4	15*	-58	-2	17	3	4	2
CCN(CC(=O)Nc1ccc(NC(C)=O)cc1)C(=O)c1cc(-c2ccccc2Cl)nc2ccccc12	0	6	-13	4	-1	7	.	.
Cc1ccc(NC(=S)NCCc2ccccc2)c(C)c1	-2	3	4	-7	10	1	.	.
COc1ccc(NC(=O)CSc2nc3ccccc3c(=O)[nH]2)cc1S(N)(=O)=O	-3	21*	-50	0	13	-6	0	6
CCOc1ccc(NC(=O)c2cc(=O)[nH]c3ccccc23)cc1	-1	16*	-44	-1	7	39	21*	-1
O=C1CSc2ccc(C(=O)N3CCCCC3)cc2N1	.	.	.	-1	.	.	.	.
CCN(CC)CCN(C(=O)c1ccc(S(=O)(=O)N(C)C2CCCCC2)cc1)c1nc2c(C)cccc2s1	-3	1	-3	-5	14	-12	.	.
CCc1cccc(NC(=O)C2CCCN2S(=O)(=O)c2ccccc2C(F)(F)F)c1 (stereo unspecified)	2	1	5	0	-11	5	.	.
CC(NCCCOc1cccc2ccccc12)c1ccccc1 (stereo unspecified)	14	15*	-58	-2	-68	-23	43*	2
COC(=O)c1ccc(NC(=O)Nc2ccc(OC)c(OC)c2)cc1	-2	0	4	1	9	0	.	.
CCN(CC)C(CNC(=O)CSc1nnnn1-c1c(C)cccc1C)c1ccco1 (stereo unspecified)	1	20*	-55	-1	-6	17	3	29*
c1ccc(-c2cc(-c3nnc4n3N=C(c3ccc5ccccc5c3)CS4)[nH]n2)cc1	2	15*	-66	1	-12	-9	6	15
Cc1ccccc1/C=N/Nc1ncnc2nc[nH]c12	-2	14*	8	0	13	11	28*	3
Cc1cccc2cc(CNCC3CCCO3)c(Cl)nc12 (stereo unspecified)	-1	15*	-41	1	5	13	0	-1
CCCCN(c1ccccc1)S(=O)(=O)c1cccc(C(=O)Nc2c(C)n(C)n(-c3ccccc3)c2=O)c1	4	2	-5	-2	-15	-8	.	.
O=C(Nc1cccc(Cl)c1)Nc1cc(S(=O)(=O)N2CCCCC2)ccc1Cl	2	1	-2	-4	-13	29	.	.
Nc1ccccc1Nc1ccccc1	7	1	9	4	-31	9	.	.
CCCOn1nnnc1-c1ccccc1	0	20*	-56	-5	-1	19	535*	3
Cc1nc(NC(=O)COc2ccccc2)sc1C(=O)Nc1cccc(Cl)c1	3	18*	-46	2	-16	6	4	4
CC(C)CC1C(=O)N(Cc2cn(CCC3OCCCO3)nn2)CCS(=O)(=O)N1Cc1ccc(-c2ccc(Cl)c(Cl)c2)cc1 (stereo unspecified)	.	.	.	-3	.	.	.	.
O=C(Oc1c(Cl)cc(Cl)c2cccnc12)c1ccco1	4	26*	0	2	-26	-1	4	0
SMILES	MOR-DOR ag-1	HTR5A ag ctr	HTR5A inv ag	DAGLB inh	MOR-DOR inv ag	Arrestin-AP2 inh	MOR-DOR ag-2	HTR5A ag conf
FC(F)(F)c1ccc(CN2C[C@@H]3C(c4ccc(Cl)nc4)C4(c5ccccc5)CC3(C4)[C@H]2c2ccccc2)cc1 (stereo partly specified)	-3	-4	-12	0	14	3	.	.
CCC(=O)Oc1ccc(C(=O)Nc2ccccc2C(=O)NCC(C)C)cc1	-1	0	5	-6	6	4	.	.
CCOc1ccc2nc(NC(=O)Nc3ccccc3)sc2c1	3	20*	-55	0	-21	-5	4	0
O=C1NC(c2ccccc2)=C(c2nc3ccccc3s2)C(c2ccc(O)cc2)N1 (stereo unspecified)	4	38*	-71	5	-23	13	13	8
NNS(=O)(=O)c1ccc(Sc2ccccn2)c([N+](=O)[O-])c1	-3	15*	15	3	15	-3	0	13
COc1ccccc1NC1=C(Cl)C(=O)OC1OC(=O)c1ccco1 (stereo unspecified)	-5	-2	-13	12	25	-15	.	.
CC(C)C(=O)Nc1cccc(COc2cccc(CN(Cc3ccccc3)C(=O)OC(C)(C)C)c2)c1	3	4	-16	-12	-13	13	.	.
CCOc1ccc(C2=CS/C(=C(\C#N)c3nnc4n3CCCCC4)N2CC)cc1	-2	15*	-15	2	12	-3	2	1
CCOc1cc(CN2CCN(c3cccc(C(F)(F)F)c3)CC2)ccc1OC	3	6	-17	-4	-15	-8	.	.
Cc1ccc(CC(=O)NNC(=O)c2cccs2)cc1C	-1	2	-3	0	7	-2	.	.
Cc1ccc(C(=O)N2CCC(N3CCC(C(=O)N4CCOCC4)CC3)CC2)cc1	.	.	.	1	.	.	.	.
O=C(Cc1ccc(NC(=O)C2CCN(C(=O)CCc3ccccc3)CC2)cc1)Nc1ccc(C(=O)N2CCOCC2)cc1	-2	0	0	-1	11	-4	.	.
OCCCN=C1CCCc2c1[nH]c1ccc(Cl)cc21	0	5	-11	-1	2	9	.	.
CN1C(=O)CCS(=O)(=O)C1c1ccc(Cl)c(Cl)c1 (stereo unspecified)	.	.	.	0	.	.	.	.
CCOC(=O)c1c(NC(=O)CSc2n[nH]c(CNc3ccccc3)n2)sc(C)c1C	9	23*	-12	-1	-50	10	6	4
COc1ccc(NC(=O)/C(=C\c2cccnc2)NC(=O)c2cccs2)cc1	-4	0	8	0	21	-5	.	.
CN(C)S(=O)(=O)c1cccc(COC(=O)c2ccc(Cl)cc2O)c1	1	16*	18	-7	-3	7	39*	-3
COc1cccc(N=C(N)N=C(N)N)c1	0	16*	-43	-4	-2	-12	2	2
